pIC50: −log10 of the molar value. The source made the active and inactive calls. No cut-off for these calls is given here.
How the values were obtained:
RAW264.7 [1] = assay: Cytotoxicity against […] RAW264.7 cells assessed as reduction in cell viability at 10 uM incubated for 48 hrs by resazurin staining based assay; conditions: raw264.7, 48 h
In short: (§1)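 RAW 264.7 macrophages treated 48 h with compound in RPMI (final DMSO 0.1%); survival measured by resazurin viability assay. Screening at 10 µM, IC50 range 1–80 µM. Controls amphotericin B 3.125 µg/mL and 0.1% DMSO; three independent experiments in internal quadruplicate.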

Leishmania braziliensis [2] = assay: Antileishmanial activity against Leishmania braziliensis MHOM/BR/75/M2904 amastigotes infected in […] cells assessed as cell viability at 10 uM incubated for 48 hrs by resazurin staining based assay (reference value: 10.71 %); format: functional
[3] = Solubility of compound in 0.1% DMSO by light microscopy; format: physicochemical
In short: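 Compounds taken up in aqueous 5% DMSO, diluted in RPMI to 10 µM (final DMSO 0.1%), and inspected by light microscopy for crystal formation.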

Leishmania braziliensis [4] = assay: Antileishmanial activity against Leishmania braziliensis MHOM/BR/75/M2904 promastigotes assessed as reduction in cell viability at 10 uM incubated for 48 hrs by resazurin staining based assay; format: functional, organism-based
In short: (§2)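 Log-phase promastigotes exposed 48 h to compound in RPMI (final DMSO 0.1%); survival read by resazurin relative to DMSO. Screening at 10 µM; IC50 runs at 1–80 µM. Amphotericin B 3.125 µg/mL and 0.1% DMSO as controls; quadruplicate wells, two or three independent experiments; significance by one-way ANOVA with Dunnett post-test.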

Leishmania braziliensis [5] = assay: Antileishmanial activity against Leishmania braziliensis MHOM/BR/75/M2904 amastigotes infected in […] cells assessed as cell viability at 80 uM incubated for 48 hrs by resazurin staining based assay (reference value: 10.71 %); format: functional
Leishmania braziliensis [6] = assay: Antileishmanial activity against Leishmania braziliensis MHOM/BR/75/M2904 amastigotes infected in […] cells assessed as cell viability at 40 uM incubated for 48 hrs by resazurin staining based assay (reference value: 10.71 %); format: functional
Leishmania braziliensis [7] = assay: Antileishmanial activity against Leishmania braziliensis MHOM/BR/75/M2904 amastigotes infected in […] cells assessed as cell viability at 30 uM incubated for 48 hrs by resazurin staining based assay (reference value: 10.71 %); format: functional
Leishmania braziliensis [8] = assay: Antileishmanial activity against Leishmania braziliensis MHOM/BR/75/M2904 amastigotes infected in […] cells assessed as cell viability at 20 uM incubated for 48 hrs by resazurin staining based assay (reference value: 10.71 %); format: functional
Leishmania braziliensis [9] = assay: Antileishmanial activity against Leishmania braziliensis MHOM/BR/75/M2904 amastigotes infected in […] cells assessed as cell viability at 5 uM incubated for 48 hrs by resazurin staining based assay (reference value: 10.71 %); format: functional
Leishmania braziliensis [10] = assay: Antileishmanial activity against Leishmania braziliensis MHOM/BR/75/M2904 amastigotes infected in […] cells assessed as cell viability at 2.5 uM incubated for 48 hrs by resazurin staining based assay (reference value: 10.71 %); format: functional
Leishmania braziliensis [11] = assay: Antileishmanial activity against Leishmania braziliensis MHOM/BR/75/M2904 promastigotes assessed as reduction in cell viability incubated for 48 hrs by resazurin staining based assay; format: functional, organism-based; conditions: MHOM/BR/75/M2904, 48 h; in short: as §2
RAW264.7 [12] = assay: Cytotoxicity against […] RAW264.7 cells assessed as reduction in cell viability incubated for 48 hrs by resazurin staining based assay; conditions: Mus musculus, RAW264.7, 48 h; in short: as §1
Leishmania braziliensis [13] = assay: Antileishmanial activity against Leishmania braziliensis MHOM/BR/75/M2904 amastigotes infected in […] cells assessed as reduction in cell viability incubated for 48 hrs by resazurin staining based assay; format: functional, organism-based; conditions: MHOM/BR/75/M2904, RAW264.7, 48 h
[14] = Selectivity index, ratio of IC50 of cytotoxicity against […] RAW264.7 cells to IC50 of antileishmanial activity against Leishmania braziliensis MHOM/BR/75/M2904 amastigotes infected in […] RAW264.7 cells; format: toxicity, cell-based; conditions: read-out: Ratio IC50
In short: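 Selectivity index from IC50 on RAW 264.7 macrophages over IC50 against intracellular amastigotes, both after 48 h by resazurin.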

Leishmania braziliensis [15] = assay: Cell cycle arrest in Leishmania braziliensis MHOM/BR/75/M2904 amastigotes infected in […] cells assessed as lobulated cell bodies incubated for 48 hrs by transmission electron microscopy; format: functional, organism-based
In short: (§3)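 Infected macrophage cultures treated with compound or DMSO control, then examined by transmission electron microscopy for parasite morphology within parasitophorous vacuoles (lobulation, multimembrane vesicles, chromatin fragments).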

Leishmania braziliensis [16] = assay: Induction of autophagy in Leishmania braziliensis MHOM/BR/75/M2904 amastigotes infected in […] RAW264.7 cells incubated for 48 hrs by transmission electron microscopy; format: functional, organism-based; in short: as §3
Leishmania braziliensis [17] = assay: Induction of apoptosis in Leishmania braziliensis MHOM/BR/75/M2904 amastigotes infected in […] RAW264.7 cells incubated for 48 hrs by transmission electron microscopy; format: functional, organism-based; in short: as §3
RAW264.7 [18] = assay: Cytotoxicity against […] RAW264.7 cells assessed as reduction in cell viability at 3.125 ug/ml incubated for 48 hrs by resazurin staining based assay; conditions: raw264.7, 48 h; in short: as §1
Leishmania braziliensis [19] = assay: Antileishmanial activity against Leishmania braziliensis MHOM/BR/75/M2904 amastigotes infected in […] cells assessed as cell viability at 1 uM incubated for 48 hrs by resazurin staining based assay (reference value: 10.71 %); format: functional

SMILES | Activity (RAW264.7 [1]) | Activity (Leishmania braziliensis [2]) | Activity (Leishmania braziliensis [4]) | other results
COc1ccc(Cn2cc(CCCOC(=O)/C=C/c3ccccc3)nn2)cc1 | Non-Toxic | 60.48% |  | 
O=C(/C=C/c1ccccc1)OCc1cn(Cc2ccc(C(F)(F)F)cc2)nn1 |  |  |  | solubility [3]: Insoluble
O=C(/C=C/c1ccc(F)cc1)Oc1ccc2c(c1)C(=O)OC2 | Non-Toxic | 43.87% | Active | 
COc1cc(/C=C/C(=O)Oc2ccc3c(c2)C(=O)OC3)cc(OC)c1OC | Non-Toxic | 64.46 - 80.47% | Active | Activity (Leishmania braziliensis [5]): 35.51%; Activity (Leishmania braziliensis [6]): 46.33%; Activity (Leishmania braziliensis [7]): 47.12%; Activity (Leishmania braziliensis [8]): 19.71%; Activity (Leishmania braziliensis [9]): 79.72%; Activity (Leishmania braziliensis [10]): 74.54%; pIC50 (Leishmania braziliensis [11]): 5.12; pIC50 (RAW264.7 [12]): < 4.10; pIC50 (Leishmania braziliensis [13]): 5.08; selectivity ratio [14]: > 9.67; Activity (Leishmania braziliensis [15]): Active; Activity (Leishmania braziliensis [16]): Active; Activity (Leishmania braziliensis [17]): Active
O=C(/C=C/c1ccccc1)OCCCc1cn(Cc2cc(Cl)ccc2Cl)nn1 | Non-Toxic | 45.74% | Active | 
O=C(/C=C/c1ccccc1)OCCCc1cn(Cc2ccc([N+](=O)[O-])cc2)nn1 | Non-Toxic | 20.58% | Active | 
O=C(/C=C/c1ccccc1)OCc1cn(Cc2cc(Cl)ccc2Cl)nn1 | Non-Toxic | 78.98% | inactive | 
O=C(/C=C/c1ccccc1)OCCCc1cn(Cc2ccc(C(F)(F)F)cc2)nn1 | Non-Toxic | 69.24% | Active | 
O=C(/C=C/c1ccccc1)OCCCc1cn(Cc2ccc(I)cc2)nn1 | Non-Toxic | 52.07% | Active | 
O=C(/C=C/c1ccccc1)OCc1cn(Cc2ccc([N+](=O)[O-])cc2)nn1 |  |  |  | solubility [3]: Insoluble
O=C(/C=C/c1ccc(Cl)cc1)Oc1ccc2c(c1)C(=O)OC2 |  |  |  | solubility [3]: Insoluble
O=C(/C=C/c1ccccc1)OCc1cn(Cc2ccc(F)cc2)nn1 | Non-Toxic | 59.1% | inactive | 
O=C(/C=C/c1ccccc1)OCc1cn(Cc2ccccc2Br)nn1 | Non-Toxic | 80.12% | inactive | 
O=C(/C=C/c1ccccc1)OCc1cn(Cc2ccc(Cl)cc2)nn1 |  |  |  | solubility [3]: Insoluble
O=C(/C=C/c1ccccc1)OCc1cn(Cc2ccc(OC(F)(F)F)cc2)nn1 | Non-Toxic | 77.39% | inactive | 
O=C(/C=C/c1ccccc1)OCCCc1cn(Cc2ccc(F)c(F)c2)nn1 | Non-Toxic | 47.85% |  | 
O=C(/C=C/c1ccccc1)OCCCc1cn(Cc2ccccc2F)nn1 | Non-Toxic | 19.67% |  | 

SMILES | Activity (RAW264.7 [1]) | Activity (Leishmania braziliensis [2]) | Activity (Leishmania braziliensis [4]) | other results
O=C(/C=C/c1ccccc1)OCCCc1cn(Cc2ccc(F)cc2)nn1 | Non-Toxic | 67.84% |  | 
O=C(/C=C/c1ccccc1)OCCCc1cn(Cc2ccc(OC(F)(F)F)cc2)nn1 | Non-Toxic | 65.84% | Active | 
O=C(/C=C/c1ccccc1)OCCCc1cn(Cc2ccccc2)nn1 | Non-Toxic | 39.73% | Active | 
O=C(/C=C/c1ccccc1)OCCCc1cn(Cc2ccccc2Br)nn1 | Non-Toxic | 57.32% |  | 
O=C(/C=C/c1ccccc1)OCCCc1cn(Cc2ccc(Cl)cc2)nn1 | Non-Toxic | 49.01% | Active | 
O=C(/C=C/c1ccc([N+](=O)[O-])cc1)Oc1ccc2c(c1)C(=O)OC2 | Non-Toxic | 59.54% |  | 
O=C(/C=C/c1ccccc1)OCc1cn(Cc2c(Cl)cc(Cl)cc2Cl)nn1 | Non-Toxic | 70.38% | inactive | 
O=C(/C=C/c1ccc(Br)cc1)Oc1ccc2c(c1)C(=O)OC2 | Non-Toxic | 50.14% | Active | 
C[C@@H]1[C@H](O)[C@@H](C)/C=C/C=C/C=C/C=C/C=C/C=C/C=C/[C@H](O[C@@H]2O[C@H](C)[C@@H](O)[C@H](N)[C@@H]2O)C[C@@H]2O[C@](O)(C[C@@H](O)C[C@@H](O)[C@H](O)CC[C@@H](O)C[C@@H](O)CC(=O)O[C@H]1C)C[C@H](O)[C@H]2C(=O)O [AMPHOTERICIN B] |  | 98.25% |  | Activity (RAW264.7 [18]): Non-Toxic
COc1ccc(Cn2cc(COC(=O)/C=C/c3ccccc3)nn2)cc1 | Non-Toxic | 76% | inactive | 
O=C(/C=C/c1ccccc1)OCc1cn(Cc2ccc(I)cc2)nn1 |  |  |  | solubility [3]: Insoluble
O=C(/C=C/c1ccccc1)OCc1cn(Cc2ccc(F)c(F)c2)nn1 | Non-Toxic | 68.6 - 86.32% | inactive | Activity (Leishmania braziliensis [6]): 72.41%; Activity (Leishmania braziliensis [7]): 95.13%; Activity (Leishmania braziliensis [8]): 79.77%; Activity (Leishmania braziliensis [9]): 98.18%; Activity (Leishmania braziliensis [10]): 83.08%; Activity (Leishmania braziliensis [19]): 85.4%; pIC50 (Leishmania braziliensis [11]): 5.52; pIC50 (RAW264.7 [12]): < 4.10
COc1ccc(/C=C/C(=O)Oc2ccc3c(c2)C(=O)OC3)cc1 |  |  |  | solubility [3]: Insoluble
O=C(/C=C/c1ccccc1)OCc1cn(Cc2ccccc2)nn1 | Non-Toxic | 19.91% | inactive | 
O=C(/C=C/c1ccccc1)OCc1cn(Cc2ccc(Br)cc2)nn1 |  |  |  | solubility [3]: Insoluble
O=C(/C=C/c1ccccc1)OCCCc1cn(Cc2ccc(Br)cc2)nn1 | Non-Toxic | 45.1% | Active | 

Reference: ChEMBL document CHEMBL4311973, “Synthesis of cinnamic acid derivatives and leishmanicidal activity against Leishmania braziliensis” (Eur J Med Chem, 2019)
